From PMC10585311 (Saudi Pharmaceutical Journal : SPJ, 2023)

Key:
B. subtilis = assay: Disc diffusion antibacterial screening; assay type: cell-based, Bacillus subtilis; conditions: B. subtilis (G + ve)
Procedure, shortened: (§1)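 Disc diffusion on standard nutrient agar as the basal medium. Values are from triplicate experiments. Significance was set at p < 0.05.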

S. aureus = assay: Disc diffusion antibacterial screening; assay type: cell-based; conditions: S. aureus (G + ve)
Procedure, shortened: as §1

E. coli = assay: Disc diffusion antibacterial screening; assay type: cell-based, Escherichia coli; conditions: E. coli (G–ve)
Procedure, shortened: as §1

S. typhi = assay: Disc diffusion antibacterial screening; assay type: cell-based, Salmonella typhi; conditions: S. typhi (G–ve)
Procedure, shortened: as §1

P. aeruginosa = assay: Disc diffusion antibacterial screening; assay type: cell-based, Pseudomonas aeruginosa; conditions: P. aeruginosa (G–ve)
Procedure, shortened: as §1

tested bacteria = assay: Disc diffusion antibacterial screening, overall statements; assay type: cell-based
Procedure, shortened: as §1

Aspergillus niger = assay: Mycelial growth inhibition, poisoned food technique; assay type: cell-based; conditions: in DMSO (20 μg/μL)
Aspergillus flavus = assay: as above; assay type: cell-based; conditions: in DMSO (20 μg/μL)
brine shrimp nauplii = assay: Brine shrimp lethality assay; assay type: in vivo; conditions: for percentage of dead shrimp (deaths): after 24 and 48 h
Procedure, shortened: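 Brine shrimp lethality assay. Test compounds were dissolved in DMSO and made up at four levels. Each vial held 5 mL NaCl solution and one of four sample levels (A–D: 4, 8, 16, 32). Each vial received 10 nauplii, with triplicate vials per level. Mortality was scored at each level and averaged as percent.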

B. cereus = assay: Disc diffusion antibacterial screening; assay type: cell-based, Bacillus cereus
Procedure, shortened: as §1

Row | Compound | Diameter of Inhibition Zones (B. subtilis) | Diameter of Inhibition Zones (S. aureus) | Diameter of Inhibition Zones (E. coli) | Diameter of Inhibition Zones (S. typhi) | Diameter of Inhibition Zones (P. aeruginosa) | antibacterial activity (tested bacteria; all tested bacteria) | Percent inhibition of fungal mycelial growth (Aspergillus niger) | Percent inhibition of fungal mycelial growth (Aspergillus flavus) | percentage of dead shrimp (deaths) (brine shrimp nauplii) | zone of inhibition (B. cereus) | toxicity to brine shrimp (brine shrimp nauplii) | inhibitory activity (tested bacteria; tested gram-positive bacteria)
1 | CC[C@H]1OC(=O)[C@H](C)[C@@H](O[C@H]2C[C@@](C)(OC)[C@@H](O)[C@H](C)O2)[C@H](C)[C@@H](O[C@@H]2O[C@H](C)C[C@H](N(C)C)[C@H]2O)[C@](C)(O)C[C@@H](C)CN(C)[C@H](C)[C@@H](O)[C@]1(C)O [Azithromycin, reference compound] | **19 ± 0.6 mm | **18 ± 0.5 mm | **17 ± 0.4 mm | **19 ± 0.5 mm | **17 ± 0.5 mm | – | – | – | – | – | – | –
2 | CO[C@H]1O[C@H](CO)[C@@H](O)[C@H](O)[C@H]1O [Compound 1, methyl α-D-glucopyranoside, reference compound] | – | – | – | – | – | did not show any antibacterial activity | – | – | – | – | – | –
3 | CO[C@H]1O[C@H](COC(c2ccccc2)(c2ccccc2)c2ccccc2)[C@@H](O)[C@H](O)[C@H]1O [Compound 2, Methyl 6-O-(triphenylmethyl)-α-D-glucopyranoside] | 8 ± 0.5 mm | – | 9 ± 0.2 mm | – | 9 ± 0.1 mm | – | 36.43% | 33.33% | 32.11% | – | – | –
4 | CCCCCCCCCCCCCC(=O)O[C@@H]1[C@@H](OC(=O)CCCCCCCCCCCCC)[C@@H](OC)O[C@H](COC(c2ccccc2)(c2ccccc2)c2ccccc2)[C@H]1OC(=O)CCCCCCCCCCCCC [Compound 4, Methyl 2,3,4-tri-O-myristoyl-6-O-(triphenylmethyl)-α-D-glucopyranoside] | 10 ± 0.3 mm | – | – | 9 ± 0.5 mm | 8 ± 0.2 mm | – | 31.92% | – | 47.64% | – | – | –
5 | CO[C@H]1O[C@H](COC(c2ccccc2)(c2ccccc2)c2ccccc2)[C@@H](OC(=O)c2ccc(C(C)(C)C)cc2)[C@H](OC(=O)c2ccc(C(C)(C)C)cc2)[C@H]1OC(=O)c1ccc(C(C)(C)C)cc1 [Compound 5, Methyl 2,3,4-tri-O-(4-t-butylbenzoyl)-6-O-(triphenylmethyl)-α-D-glucopyranoside] | – | *17 ± 0.1 mm | *15 ± 0.2 mm | 10 ± 0.4 mm | – | – | – | *59.54 ± 0.14% | 48.21% | 17 ± 0.1 mm | – | –
6 | COc1ccc(C(=O)OC[C@H]2O[C@H](OC)[C@H](O)[C@@H](O)[C@@H]2O)cc1 [Compound 7, Methyl 6-O-(4-methoxybenzoyl)-α-D-glucopyranoside] | *12 ± 0.2 mm | 10 ± 0.1 mm | 9 ± 0.4 mm | – | – | – | 48.40 ± 0.22% | 35.38 ± 0.32% | – | – | – | –
7 | CCCCCCCCCCCC(=O)O[C@@H]1[C@@H](OC(=O)CCCCCCCCCCC)[C@@H](OC)O[C@H](COC(=O)c2ccc(OC)cc2)[C@H]1OC(=O)CCCCCCCCCCC [Compound 8, Methyl 2,3,4-tri-O-lauroyl-6-O-(4-methoxybenzoyl)-α-D-glucopyranoside] | 9 ± 0.3 mm | 11 ± 0.2 mm | 10 ± 0.1 mm | – | – | – | *66.41 ± 0.37% | *63.31 ± 0.51% | – | – | less toxic | –
8 | C[C@@H]1[C@H](O)[C@@H](C)/C=C/C=C/CC/C=C/C=C/C=C/C=C/C(O[C@H]2O[C@H](C)[C@@H](O)[C@H](N)[C@@H]2O)CC2O[C@](O)(CC(O)C(O)CCC(O)CC(O)CC(O)CC(=O)O[C@H]1C)CC(O)C2C(=O)O (stereo partly drawn) [Nystatin, reference compound] | – | – | – | – | – | – | **66.40 ± 0.05% | **63.10 ± 0.09% | – | – | – | –
9 | Methyl 2,3,4-tri-O-lauryl-6-O-(triphenylmethyl)-α-D-glucopyranoside [Compound 3] | – | – | – | 10 ± 0.1 mm | *12 ± 0.3 mm | – | 46.62% | 41.30% | – | – | less toxic | did not show any inhibitory activity
